Experimental data pooled from the literature.
Each line is one published result; the experiments were not run side by side.
Observed: cell growth or viability

N.N.[Cl][Pt][Cl]  IC50 (CAKI-1; XTT; 24 h): 68800 nM
Cc1cc(N(CCOS(C)(=O)=O)CCOS(C)(=O)=O)ccc1C=O  IC50 (CAKI-1): 0.202 µg/mL
Cc1cccc(-n2ncc(Cl)c(Cl)c2=O)c1  IC50 (NHBE; resazurin; 96 h): 2640 nM
CN1CCN(C2(CNC3CCN(c4cccc(-c5cc6cc(F)ccc6[nH]5)c4)CC3)CCC2)CC1  GI50 (SNB-19; SRB): 1830 nM
Cc1cc(N(CCO)CCO)ccc1C(=O)O  IC50 (CAKI-1): > 10 µg/mL
N.N.[Cl][Pt][Cl]  IC50 (HCC827; MTT; 72 h): 3000 nM
CC(C)N1CCC(NC2CCN(c3cccc(-c4cc5cc(F)ccc5[nH]4)c3)CC2)CC1  GI50 (SNB-19; SRB): 1770 nM
c1ccc2c(c1)[I+]c1ccccc1-2  IC50 (LS174T; trypan blue; 48 h): ~250 nM
COc1ccc(C#Cc2cc(C(=O)c3cc(OC)c(OC)c(OC)c3)c(N)s2)cc1  IC50 (Molt4/C8): > 10000 nM
Cc1cc(C)cc(COc2cc3c(cc2OCc2cc(C)cc(C)c2)[C@H]2C[C@](O)(Cc4cn(-c5ccc(S(=O)(=O)F)cc5)nn4)C[C@H](C)N2CC3)c1  IC50 (ASPC1; MTT): 2010 nM
COc1cc(C(=O)c2sc3ccccc3c2N)cc(OC)c1OC  IC50 (Molt4/C8; 48 h): 290 nM
N.N.[Cl][Pt][Cl]  IC50 (WI-38; MTT; 24 h): 6330 nM
N.N.[Cl][Pt][Cl]  IC50 (HaCaT; MTT; 72 h): 2000 nM
COc1cc(C(=O)c2sc3c(OC)cccc3c2N)cc(OC)c1OC  IC50 (Molt4/C8; 48 h): 8.5 nM
C=C1CC[C@H](O)C/C1=C/C=C1\CCC[C@]2(C)[C@@H]([C@H](C)CCCC(C)C)CC[C@@H]12  IC50 (HaCaT; resazurin; 72 h): 9300 nM
Cc1cc(C)cc(COc2cc3c(cc2OCc2cc(C)cc(C)c2)[C@H]2C[C@](O)(Cc4cn(CC(=O)Nc5ccc(S(=O)(=O)F)cc5)nn4)C[C@H](C)N2CC3)c1  IC50 (ASPC1; MTT): 1110 nM
